Experimental data collected from several papers.
Lines come from different studies, so protocols differ.
Target: Aurora kinase B (AURKB, Homo sapiens, UniProt Q96GD4)

`Cc1c[nH]c2nccc(Oc3c(F)cc(Nc4cc(Cl)nc(N)n4)cc3F)c12` gave a remaining binding of 82% (cell-free assay; competition with immobilised ligand; 0.1 µM).
`Cc1ccc(C(=O)NCc2ccsc2)cc1C#Cc1cn(C(C)C)c2ncnc(N)c12` has an activity vs control of 40% (enzyme activity; inhibitor; 1 µM).
`CCc1ccccc1C(=O)Nc1n[nH]c2c(C)c(F)c(C3C(C#N)=C(C)N(C)C(C)=C3C#N)cc12` has a remaining binding of 88% (cell-free assay; competition with immobilised ligand; 1 µM).
With `COc1cc2nccc(Oc3ccc(NC(=O)c4c5n(n(-c6ccc(F)cc6)c4=O)CCCC5)cc3)c2cc1OC` the inhibition was 60% (enzyme activity; inhibitor; 0.1 µM).
`Cc1nn(CC(F)(F)F)cc1Nc1ncc(Br)c(NCCc2cnc[nH]2)n1` gave a remaining activity of 22% (enzyme activity; inhibitor; radiometric; 1 µM).
With `CS(=O)(=O)Nc1cccc(-c2csc(NC(=O)CSc3nc4nccnc4c(=O)n3CCc3ccccc3)n2)c1` the inhibition was -11% (enzyme activity; inhibitor; 10 µM).
`Brc1cnc(Nc2cccc(CN3CCOCC3)c2)nc1NCCc1c[nH]cn1` has a remaining activity of 1% (enzyme activity; inhibitor; radiometric; 1 µM).
`CN(C)C1CCN(CC#Cc2nn(C3CCCC3)c3nc(NCc4ccccc4)ncc23)C1` (centres unmarked) gave an inhibition of 21% (enzyme activity; inhibitor; FRET; 1 µM).
For `O=C(Nc1cccc(Nc2ncc(Br)c(NCCc3cnc[nH]3)n2)c1)N1CCCC1`, the remaining activity was 2% (enzyme activity; inhibitor; radiometric; 1 µM).
For `O=C1c2ccccc2-c2n[nH]c3cccc1c23`, the activity vs control was 14.9% (enzyme activity; inhibitor; 0.5 µM).
For `CNc1cccc2cc(C(=O)Nc3ccc(C(=O)O)cc3)c(=O)[nH]c12`, the inhibition was -8.1% (enzyme activity; inhibitor; 10 µM).
`C[C@H](c1cccc(C#N)c1)n1cc(Cl)cc(C(N)=O)c1=N` has a remaining binding of 100% (cell-free assay; competition with immobilised ligand; 1 µM).
With `COc1cc2c(Nc3ccc(Br)cc3F)ncnc2cc1OCC1CCN(C)CC1` the remaining signal was 95.5% (cell-free assay; 0.5 µM).
With `Cc1nc(N2CC[C@@H](O)C2)ncc1-c1cc(C(F)(F)F)cc2[nH]ncc12` the remaining binding was 100% (cell-free assay; competition with immobilised ligand; 1 µM).
With `Cc1nn(CC(F)(F)F)cc1Nc1ncc(C2CC2)c(NCCc2c[nH]cn2)n1` the remaining activity was 82% (enzyme activity; inhibitor; radiometric; 1 µM).
For `Cc1cc(Nc2cc3ncccc3c(N[C@@H]3C[C@H]4CC[C@@H](C3)N4CCC#N)n2)n[nH]1`, the inhibition was 80% (enzyme activity; inhibitor; 1 µM).
With `CC(=O)C1=C(C)N(c2cccc(C(F)(F)F)c2)C(=O)N[C@@H]1c1ccc(C#N)nc1` the remaining binding was 100% (cell-free assay; competition with immobilised ligand; 1 µM).
`N#CCCc1ccc2c(c1)-c1[nH]c3ccc([N+](=O)[O-])cc3c1CC(=O)N2` has a remaining signal of 80% (cell-free assay; 0.5 µM).
`CCC(=O)N[C@@H]1CC[C@H](C(=O)N(C)c2ccc(-c3nc4ccccc4o3)cc2)C1` gave a remaining binding of 96% (cell-free assay; competition with immobilised ligand; 1 µM).
For `Cc1ccc(NC(=O)c2ccc(C)c(C(F)(F)F)c2)cc1C#Cc1nn(C2CCC(O)CC2)c2ncnc(N)c12` (centres unmarked), the remaining signal was 475% (cell-free assay; inhibitor; 10 µM).
